Each structure is given as a SMILES string.

The test can be described thus: Inhibition of partially purified soluble aminopeptidase from rat brain. Particulars: read-out: I50. Put shortly:
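Enzyme from whole fresh Sprague-Dawley rat brain: homogenized in ice-cold 50 mM Tris-HCl pH 7.4 with 1 mM DTT and 0.01 mM ZnCl2, soluble supernatant taken after 80000g spin, 40–70% ammonium sulfate cut, dialyzed. About 30 μg protein started the reaction with leucine p-nitroanilide (final 100 μM), up to 1 h at 37 °C or room temperature. Released p-nitroaniline read at 550 nm.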
In the case of `CC(C)C[C@@H](NC(=O)[C@H](Cc1ccccc1)NCC(S)[C@@H](N)Cc1ccccc1)C(=O)O` (stereo partly drawn), the IC50 was 1 nM.

For `N[C@@H](CS)Cc1ccccc1`, the IC50 was 6900 nM.

For the compound `CC(C)CCNCC(S)[C@H](N)Cc1ccccc1` (stereo in doubt; 57), the IC50 was found to be 3100 nM.

Consider `CC(C)CCNCC(S)[C@@H](N)CC(C)C` (stereo in doubt; 56), for which the IC50 was determined as 29 nM.

As for `CC(C)CCNCC(S)[C@@H](N)Cc1ccccc1` (stereo in doubt; 54), the IC50 stood at 20 nM.

In the case of `CC(C)C[C@H](NCC(S)[C@@H](N)Cc1ccccc1)C(=O)O` (stereo in doubt; 71), the IC50 came to 220 nM.

As to `CC(C)C[C@H](NC(=O)C(S)[C@H](N)Cc1ccccc1)C(=O)O` (stereo in doubt; 79), the IC50 was determined as 220 nM.

Take `CC(C)CCNCC(S)[C@@H](N)CC(C)C` (stereo in doubt; 55): the IC50 turned out to be 81 nM.

As to `CC(C)C[C@H](N)CS`, the IC50 stood at 10 nM.

Regarding `CC(C)CCNCC(S)[C@@H](N)Cc1ccccc1` (stereo in doubt; 53), the IC50 amounted to 300 nM.

Consider `CC(C)CCNCC(S)[C@H](N)CC(C)C` (stereo in doubt; 59), for which the IC50 was 7500 nM.

`CC(C)C[C@H](NC(=O)[C@@H](O)[C@H](N)Cc1ccccc1)C(=O)O` [UBENIMEX]: the IC50 was determined as 170 nM.

As to `CC(C)CCNCC(S)[C@H](N)CC(C)C` (stereo in doubt; 60), the IC50 was determined as 2500 nM.

`CC(C)C[C@H](NC(=O)C(S)[C@H](N)Cc1ccccc1)C(=O)O` (stereo in doubt; 78): the IC50 amounted to 10000 nM.

As to `CC(C)C[C@H](NC(=O)C(S)[C@@H](N)Cc1ccccc1)C(=O)O` (stereo partly drawn), the IC50 is 1600 nM.

Regarding `CC(C)C[C@@H](NC(=O)[C@H](Cc1ccccc1)NCC(S)[C@@H](N)CC(C)C)C(=O)O` (stereo partly drawn), the IC50 stood at 4 nM.

Regarding `N[C@H](CS)Cc1ccccc1`, the IC50 is 39 nM.

Consider `CC(C)C[C@@H](NC(=O)[C@H](Cc1ccccc1)NCC(O)[C@@H](N)Cc1ccccc1)C(=O)O` (stereo partly drawn), for which the IC50 came out at 580 nM.

Turning to `CC(C)C[C@@H](NC(=O)[C@H](Cc1ccccc1)NCCS)C(=O)O`, the IC50 turned out to be 240000 nM.

With `CC(C)C[C@H](NCC(S)[C@@H](N)Cc1ccccc1)C(N)=O` (stereo partly drawn), the IC50 was determined as 33 nM.

For the compound `CC(C)C[C@H](NCC(S)[C@@H](N)Cc1ccccc1)C(=O)O` (stereo in doubt; 70), the IC50 worked out at 4400 nM.

On to `CC(C)C[C@H](NCC(S)[C@@H](N)CC(C)C)C(N)=O` (stereo partly drawn), for which the IC50 was 34 nM.

In the case of `CC(C)CCNCC(S)[C@H](N)Cc1ccccc1` (stereo in doubt; 58), the IC50 stood at 600 nM.
